Test results reported in ChEMBL document CHEMBL3124896, “Optimization of the lactam side chain of 7-azaindenoisoquinoline topoisomerase I inhibitors and mechanism of action studies in cancer cells” (2014).
Blank lines part the entries; values can stand above or below the compound they belong to. Calls of active or inactive are those of the source. The rule behind the calls is not given here.

How the values were obtained:
UACC-62 = test: Cytotoxicity against human UACC62 cells by SRB assay; format: functional
SN12C = test: Cytotoxicity against human SN12C cells by SRB assay; format: functional
MCF7 = test: Cytotoxicity against human MCF7 cells by SRB assay; format: functional
HOP-62 = test: Cytotoxicity against human HOP62 cells by SRB assay; format: functional
HCT-116 [1] = test: Cytotoxicity against human HCT116 cells by SRB assay; format: functional
DU-145 [2] = test: Cytotoxicity against human DU145 cells by SRB assay; format: functional
[3] = biological target: T1, DNA topoisomerase 1 (Homo sapiens) (UniProt P11387); test: Inhibition of human recombinant topoisomerase 1 using radiolabeled DNA as substrate after 20 mins by SDS-PAGE
T1 sequence (whole entry): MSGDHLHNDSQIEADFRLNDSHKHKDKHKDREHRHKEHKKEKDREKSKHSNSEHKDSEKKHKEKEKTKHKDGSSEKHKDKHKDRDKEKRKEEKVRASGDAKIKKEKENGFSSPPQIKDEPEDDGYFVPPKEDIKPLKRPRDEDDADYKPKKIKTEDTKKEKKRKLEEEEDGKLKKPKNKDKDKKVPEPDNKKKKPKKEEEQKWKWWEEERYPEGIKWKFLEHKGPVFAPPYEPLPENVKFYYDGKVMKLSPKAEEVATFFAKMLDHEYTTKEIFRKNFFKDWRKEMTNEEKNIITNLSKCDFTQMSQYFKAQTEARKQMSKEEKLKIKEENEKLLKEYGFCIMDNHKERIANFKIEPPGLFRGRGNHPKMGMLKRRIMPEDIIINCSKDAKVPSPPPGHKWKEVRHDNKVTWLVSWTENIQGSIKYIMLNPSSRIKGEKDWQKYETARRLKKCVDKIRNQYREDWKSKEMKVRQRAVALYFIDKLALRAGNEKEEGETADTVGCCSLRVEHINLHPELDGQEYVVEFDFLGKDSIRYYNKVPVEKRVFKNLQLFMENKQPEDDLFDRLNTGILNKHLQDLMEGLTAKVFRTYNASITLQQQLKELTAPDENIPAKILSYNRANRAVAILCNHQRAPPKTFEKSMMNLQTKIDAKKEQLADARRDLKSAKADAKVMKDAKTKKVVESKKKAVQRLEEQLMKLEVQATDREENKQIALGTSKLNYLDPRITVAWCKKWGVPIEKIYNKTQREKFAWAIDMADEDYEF
Procedure, shortened: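 A 117 bp oligonucleotide was 3′-end-labelled with [α-32P]dGTP by Klenow fill-in. Reactions were stopped with 0.5% SDS and run on 20% denaturing polyacrylamide gels. Cleavage bands were scored visually on a semiquantitative scale.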

OVCAR-3 = test: Cytotoxicity against human OVCAR3 cells by SRB assay; format: functional
SF-539 = test: Cytotoxicity against human SF539 cells by SRB assay; format: functional
[4] = biological target: T1, DNA topoisomerase 1 (Homo sapiens); test: Inhibition of human recombinant topoisomerase 1 using radiolabeled DNA as substrate at 0.1 to 100 uM after 20 mins by SDS-PAGE
Procedure, shortened: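 Baculovirus-purified human recombinant Top1 with ~2 nM of a 117 bp oligonucleotide, 3′-end-labeled with [α-32P]dGTP by Klenow fill-in. Drugs at 0.1, 1, 10, 100 μM; 25 °C, 20 min. Stopped with 0.5% SDS, run on 20% denaturing PAGE, phosphorimaged. Cleavage bands scored visually against camptothecin standard.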

HCT-116 [5] = test: Cytotoxicity against human HCT116 cells after 72 hrs by MTT assay; format: functional; conditions: HCT-116, 72 h
Procedure, shortened: (§1)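 Cells were seeded 24 h before dosing and exposed continuously for 72 h. Growth was read by colorimetric MTS assay and expressed relative to vehicle-treated controls set at 100. GI50 is the level giving 50% growth inhibition, from at least two independent determinations. HCT116 and siTop1 cells were kept in RPMI 1640/10% FBS with 100 μg/mL hygromycin; RC0.1 in RPMI 1640/10% FBS.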

[6] = biological target: T1, DNA topoisomerase 1 (Homo sapiens); test: Inhibition of human recombinant topoisomerase 1 in human HCT116 cells assessed as reversal of topoisomerase 1-DNA cleavage complex stabilization at 1 uM incubated for 1 hr followed by compound washout measured up to 6 hrs by DNA immunoblotting analysis; format: cell-based; conditions: HCT-116
Procedure, shortened: (§2)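 10^6 HCT116 cells were treated with 1 μM for 1 h, and for reversal were held in drug-free medium for the set times. Cells were lysed with DNAzol and genomic DNA was isolated and sonicated. Serial dilutions were slot-blotted onto membranes and Top1–DNA complexes detected with the C21 anti-Top1 monoclonal antibody by immunoblotting (ICE method).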

HCT-116 [7] = test: Cell cycle arrest in human HCT116 cells assessed as accumulation at G2 phase at 1 uM incubated for 1 hr followed by compound washout measured after 6 to 48 hrs by propidium iodide staining-based FACS analysis; format: functional
Procedure, shortened: (§3)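 HCT116 cells exposed to 1 μM drug for 1 h, then kept in drug-free medium for the stated times. Fixed cells were stained with propidium iodide and analysed by flow cytometry for DNA content histograms. Phase distributions were computed from the histograms.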

[8] = biological target: T1, DNA topoisomerase 1 (Homo sapiens); test: Inhibition of human recombinant topoisomerase 1 in human HCT116 cells assessed as DNA-protein cross linking at 1 uM incubated for 1 hr followed by compound washout measured after 1 hr; format: cell-based; conditions: HCT-116
Procedure, shortened: (§4)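 In HCT116 cells, Top1 cleavage complexes were quantified as DNA–protein cross-links by alkaline elution, plotting the fraction of DNA retained on the filter against time. Persistence was read 1 h after drug removal. The negative control was untreated cells given 30 Gy irradiation to create strand breaks.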

[9] = Resistance ratio of GI50 for vinblastine-resistant human KBV1 cells to GI50 for human KB 3.1 cells; format: functional
[10] = Resistance ratio of GI50 for human mitoxantrone-resistant H460 cells to GI50 for human H460 cells; format: functional
Procedure, shortened: (§5)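 Relative resistance = GI50 in the resistant subline divided by GI50 in the parental line. Both GI50s came from 72 h continuous-exposure MTS growth assays, each based on at least two independent determinations.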

[11] = Cytotoxicity against human mitoxantrone-resistant H460 cells after 72 hrs by MTT assay; format: functional; conditions: NCI-H460, 72 h; procedure, shortened: as §1
[12] = Cytotoxicity against human RC0.1 cells after 72 hrs by MTT assay; format: functional; procedure, shortened: as §1
[13] = biological target: T1, DNA topoisomerase 1 (Homo sapiens); test: Inhibition of human recombinant topoisomerase 1 in human HCT116 cells assessed as reversal of topoisomerase 1-DNA cleavage complex stabilization at 1 uM incubated for 1 hr followed by compound washout measured after 24 hrs by DNA immunoblotting analysis; format: cell-based; conditions: HCT-116; procedure, shortened: as §2
HCT-116 [14] = test: Cell cycle arrest in human HCT116 cells at 1 uM after 1 hr by propidium iodide staining-based FACS analysis; format: functional; procedure, shortened: as §3
HCT-116 [15] = test: Cell cycle arrest in human HCT116 cells assessed as accumulation at S phase at 1 uM incubated for 1 hr followed by compound washout measured after 3 hrs by propidium iodide staining-based FACS analysis; format: functional; procedure, shortened: as §3
DU-145 [16] = test: Resistance ratio of GI50 for human RC0.1 cells to GI50 for human DU145 cells; format: functional; procedure, shortened: as §5
[17] = biological target: T1, DNA topoisomerase 1 (Homo sapiens); test: Inhibition of human recombinant topoisomerase 1 in human HCT116 cells assessed as stabilization of topoisomerase 1-DNA cleavage complex at 1 uM after 1 hr by DNA immunoblotting analysis; format: cell-based; conditions: HCT-116; procedure, shortened: as §2
HCT-116 [18] = test: Induction of DNA damage in human HCT116 cells assessed as induction of histone gamma-H2AX level at 1 uM after 1 hr by flow cytometry
[19] = Cytotoxicity against human H460 cells after 72 hrs by MTT assay; format: functional; conditions: NCI-H460, 72 h; procedure, shortened: as §1
[20] = Cytotoxicity against human KB 3.1 cells after 72 hrs by MTT assay; format: functional; conditions: KB 3-1, 72 h; procedure, shortened: as §1
[21] = Cytotoxicity against vinblastine-resistant human KBV1 cells after 72 hrs by MTT assay; format: functional; conditions: KB-V1, 72 h; procedure, shortened: as §1
HCT-116 [22] = test: Cell cycle arrest in human HCT116 cells at 1 uM incubated for 1 hr followed by compound washout measured up to 1 hr by propidium iodide staining-based FACS analysis; format: functional; procedure, shortened: as §3
HCT-116 [23] = test: Resistance ratio of GI50 for human HCT116 cells transfected with Top1-siRNA to GI50 for human HCT116 cells; format: functional; procedure, shortened: as §5
HCT-116 [24] = test: Cytotoxicity against human HCT116 cells transfected with Top1-siRNA after 72 hrs by MTT assay; format: functional; conditions: HCT-116, 72 h; procedure, shortened: as §1
DU-145 [25] = test: Cytotoxicity against human DU145 cells after 72 hrs by MTT assay; format: functional; conditions: DU-145, 72 h; procedure, shortened: as §1
[26] = biological target: T1, DNA topoisomerase 1 (Homo sapiens); test: Inhibition of human recombinant topoisomerase 1 in human HCT116 cells assessed as DNA-protein cross linking at 1 uM after 1 hr; format: cell-based; conditions: HCT-116; procedure, shortened: as §4

Compound: COc1cnc2c(c1)C(=O)c1c-2n(CCCN(C)C)c(=O)c2cc(OC)c(OC)cc12
inhibition [3]: Active

Compound: COc1cnc2c(c1)C(=O)c1c-2n(CCCN)c(=O)c2cc([N+](=O)[O-])ccc12
GI50 (UACC-62): 24 nM | GI50 (SN12C): 40 nM | inhibition [4]: Active | GI50 (MCF7): < 10 nM | GI50 (HOP-62): 19 nM | GI50 (HCT-116 [1]): 36 nM | GI50 (DU-145 [2]): 35 nM | GI50 (OVCAR-3): 98 nM | GI50 (SF-539): 73 nM

Compound: COc1cnc2c(c1)C(=O)c1c-2n(CCCN2CCC(O)CC2)c(=O)c2cc([N+](=O)[O-])ccc12
GI50 (UACC-62): < 10 nM | GI50 (SN12C): < 10 nM | inhibition [4]: Active | GI50 (MCF7): < 10 nM | GI50 (HOP-62): < 10 nM | GI50 (HCT-116 [1]): 10 nM | GI50 (DU-145 [2]): < 10 nM | GI50 (OVCAR-3): 58 nM | GI50 (SF-539): 10 nM

Compound: COc1cnc2c(c1)C(=O)c1c-2n(CCCN(C)C)c(=O)c2cc([N+](=O)[O-])ccc12
inhibition [3]: Active

Compound: COc1cnc2c(c1)C(=O)c1c-2n(CCCn2ccnc2)c(=O)c2cc([N+](=O)[O-])ccc12.Cl
GI50 (HCT-116 [5]): 21.9 nM | GI50 (UACC-62): < 10 nM | inhibition [6]: Active | Activity (HCT-116 [7]): Active | inhibition [8]: Active | GI50 (SN12C): < 10 nM | RatioGI50 [9]: 1.02 | inhibition [4]: Active | RatioGI50 [10]: 19.05 | GI50 [11]: 417 nM | GI50 [12]: > 1000 nM | GI50 (MCF7): < 10 nM | inhibition [13]: Active | GI50 (HOP-62): < 10 nM | Activity (HCT-116 [14]): Active | Activity (HCT-116 [15]): Active | RatioGI50 (DU-145 [16]): >21.88 | GI50 (HCT-116 [1]): < 10 nM | GI50 (DU-145 [2]): < 10 nM | inhibition [17]: Active | Activity (HCT-116 [18]): 37.3% | GI50 (OVCAR-3): 25 nM | GI50 (SF-539): < 10 nM | GI50 [19]: 21.9 nM | GI50 [20]: 417 nM | GI50 [21]: 427 nM | Activity (HCT-116 [22]): Active | RatioGI50 (HCT-116 [23]): 3.24 | GI50 (HCT-116 [24]): 70.8 nM | GI50 (DU-145 [25]): 45.7 nM | inhibition [26]: Active

The next lines start with results.

inhibition [3]: Active
Compound: CN(C)CCCn1c2c(c3ccc([N+](=O)[O-])cc3c1=O)C(=O)c1cccnc1-2
GI50 (UACC-62): 3400 nM | GI50 (SN12C): 1560 nM | GI50 (MCF7): 474 nM | GI50 (HOP-62): 1940 nM | GI50 (HCT-116 [1]): 486 nM | GI50 (DU-145 [2]): 1550 nM | GI50 (OVCAR-3): 3120 nM | GI50 (SF-539): 3140 nM

inhibition [3]: Active
Compound: O=C1c2cccnc2-c2c1c1ccc([N+](=O)[O-])cc1c(=O)n2CCCN1CCOCC1
